In ChEMBL document CHEMBL1152337, “Antimicrobial ambiguine isonitriles from the cyanobacterium Fischerella ambigua” (J Nat Prod, 2009) one finds MIC, IC50 and Ratio data, which are given here for 17 molecules.

Assay [1] deals with Mycobacterium tuberculosis. The experiment in a line: Antimicrobial activity against Mycobacterium tuberculosis H37Rv by microplate Alamar blue assay. The format is functional. Summed up: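 Virulent H37Rv strain in a microplate Alamar blue assay. MIC defined as the lowest concentration giving at least 90% growth inhibition.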
A general note: Resazurin is reduced to fluorescent resorufin, in cell work by metabolically active cells.

The next assay concerns Bacillus anthracis. Nature of the assay: Antimicrobial activity against Bacillus anthracis. The format is functional. In a few lines:
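Compounds tested over 100 µg/mL down to 48.8 ng/mL. MIC taken as the lowest concentration preventing visible bacterial growth.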

The next assay concerns Staphylococcus aureus. The experiment in a line: Antimicrobial activity against Staphylococcus aureus by broth microdilution assay. The format is functional.
Assay [2] relates to Mycolicibacterium smegmatis. Nature of the assay: Antimicrobial activity against Mycobacterium smegmatis by broth microdilution assay. The assay is classed as functional. On the technique in general: Broth dilution looks for growth in wells or tubes with falling amounts of substance.
A further assay relates to Candida albicans. Nature of the assay: Antimicrobial activity against Candida albicans by broth microdilution assay. The assay is classed as functional.
The subject of a further assay is Vero. The experiment in a line: Cytotoxicity against african green monkey Vero cells. The assay is classed as cell-based. To be noted: Chlorocebus sabaeus.
Assay [3] is described as follows: Selectivity ratio of MIC for Mycobacterium tuberculosis H37Rv to MIC for Bacillus anthracis. The format is functional.

Converted amounts (≈) assume the structure as drawn.

By MIC is commonly meant the least concentration at which growth counts as inhibited. One may read the IC50 as the concentration that gives 50% inhibition.

As for `[C-]#[N+][C@@H]1[C@@H]2c3c(C(C)(C)C=C)[nH]c4cccc(c34)C(C)(C)[C@H]2C[C@@H](Cl)[C@]1(C)C=C` [AMBIGUINE A ISONITRILE], the MIC in assay [1] was 46.7 µM (≈ 19 µg/mL); with Bacillus anthracis it was 1 µM (≈ 0.407 µg/mL); against Staphylococcus aureus, 1.8 µM (≈ 0.733 µg/mL); in assay [2], 14.8 µM (≈ 6.02 µg/mL); against Candida albicans, less than 1 µM. Also, the IC50 with Vero amounted to 26 µM.

Take `[C-]#[N+][C@H]1[C@@](C)(C=C)[C@H](Cl)C[C@@H]2C(C)(C)c3cccc4[nH]c(C(C)(C)C=C)c(c34)[C@]21O` [AMBIGUINE B ISONITRILE]: the MIC came to 3.7 µM (≈ 1.57 µg/mL) against Bacillus anthracis, 10.9 µM (≈ 4.61 µg/mL) against Staphylococcus aureus, 27.8 µM (≈ 11.8 µg/mL) in assay [2] and 1.7 µM (≈ 0.719 µg/mL) in the assay with Candida albicans. This molecule returned an IC50 in the assay on Vero of 58.6 µM.

Take `[C-]#[N+][C@@H]1[C@]2(O)c3c(C(C)(C)C=C)[nH]c4cccc(c34)C(C)(C)[C@H]2CC[C@]1(C)C=C` [AMBIGUINE C ISONITRILE]: the MIC in assay [1] is 7 µM (≈ 2.72 µg/mL); against Bacillus anthracis, 16.1 µM (≈ 6.26 µg/mL); against Staphylococcus aureus, 7.4 µM (≈ 2.88 µg/mL); in assay [2], 59.6 µM (≈ 23.2 µg/mL); against Candida albicans it was less than 1 µM. The molecule also displayed an IC50 in the assay with Vero of 78.3 µM.

Consider `[C-]#[N+][C@]12[C@H]3O[C@H]3C(C)(C)c3[nH]c4cccc5c4c3[C@]1(O)[C@H](C[C@@H](Cl)[C@]2(C)C=C)C5(C)C` [AMBIGUINE E ISONITRILE], for which the minimum inhibitory concentration (MIC) in assay [1] was 21 µM (≈ 9.18 µg/mL); in the assay on Bacillus anthracis, 3.6 µM (≈ 1.57 µg/mL); against Staphylococcus aureus, 1.5 µM (≈ 0.655 µg/mL); in assay [2], 1.4 µM (≈ 0.612 µg/mL); against Candida albicans, less than 0.9 µM. In the assay with Vero, this molecule showed an IC50 of 42.6 µM.

Molecule `[C-]#[N+][C@]12[C@@H](O)[C@H](O)C(C)(C)c3[nH]c4cccc5c4c3[C@]1(O)[C@H](C[C@@H](Cl)[C@]2(C)C=C)C5(C)C` [AMBIGUINE F ISONITRILE] displayed an MIC in assay [1] of 61.2 µM (≈ 27.8 µg/mL). The same molecule returned a 50% inhibitory concentration (IC50) in the assay on Vero of 57.9 µM.

For `[C-]#[N+][C@]12C=CC(C)(C)c3[nH]c4cccc5c4c3[C@]1(O)[C@H](C[C@@H](Cl)[C@]2(C)C=C)C5(C)C` [AMBIGUINE K ISONITRILE], the MIC in assay [1] was 6.6 µM (≈ 2.78 µg/mL); against Bacillus anthracis it was 7.4 µM (≈ 3.12 µg/mL); against Staphylococcus aureus, 4.6 µM (≈ 1.94 µg/mL); in assay [2], 23.7 µM (≈ 9.98 µg/mL); with Candida albicans, less than 0.9 µM. In the assay with Vero, this molecule registered an IC50 of 53.2 µM.

Regarding `[C-]#[N+][C@]12C=CC(C)(C)c3[nH]c4cccc5c4c3[C@]1(O)[C@H](CC[C@]2(C)C=C)C5(C)C` [AMBIGUINE L ISONITRILE], the MIC in assay [1] was 11.7 µM (≈ 4.52 µg/mL); in the assay on Bacillus anthracis, 16.2 µM (≈ 6.26 µg/mL); in the assay on Staphylococcus aureus it was 10.5 µM (≈ 4.06 µg/mL); in assay [2] it was 29.3 µM (≈ 11.3 µg/mL); with Candida albicans it was less than 1 µM. Also, in the assay with Vero, the midpoint of inhibition, the IC50, lay at 44.6 µM.

With `[C-]#[N+][C@]12C[C@@H](O)C(C)(C)c3[nH]c4cccc5c4c3[C@]1(O)[C@H](C[C@@H](Cl)[C@]2(C)C=C)C5(C)C` [AMBIGUINE M ISONITRILE], the MIC in assay [1] is 7.5 µM (≈ 3.29 µg/mL); against Bacillus anthracis, 28.5 µM (≈ 12.5 µg/mL); against Staphylococcus aureus it was 4.7 µM (≈ 2.06 µg/mL); in assay [2] it was 25.8 µM (≈ 11.3 µg/mL); with Candida albicans it was 1.1 µM (≈ 0.483 µg/mL). This molecule also came in with an IC50 with Vero of 79.8 µM.

Consider `[C-]#[N+][C@]12C[C@@H](O)C(C)(C)c3[nH]c4cccc5c4c3[C@]1(O)[C@H](CC[C@]2(C)C=C)C5(C)C` [AMBIGUINE N ISONITRILE], for which the MIC was 27.1 µM (≈ 11 µg/mL) in assay [1]; 30.9 µM (≈ 12.5 µg/mL) against Bacillus anthracis; 5.5 µM (≈ 2.23 µg/mL) with Staphylococcus aureus; 48.8 µM (≈ 19.7 µg/mL) in assay [2]; less than 1 µM against Candida albicans. In the assay on Vero, this molecule registered an IC50 of 118 µM.

`[C-]#[N+][C@]12[C@H](O)C(=O)C(C)(C)c3[nH]c4cccc5c4c3[C@]1(O)[C@H](C[C@@H](Cl)[C@]2(C)C=C)C5(C)C` [AMBIGUINE O ISONITRILE]: the MIC in the assay with Bacillus anthracis was found to be 13.8 µM (≈ 6.25 µg/mL). The molecule also displayed an IC50 in the assay with Vero of 80.7 µM.

`O=C(O)c1cn(C2CC2)c2cc(N3CCNCC3)c(F)cc2c1=O` [CIPROFLOXACIN]: in the assay on Bacillus anthracis, the MIC turned out to be 0.2 µM (≈ 0.0663 µg/mL).

On to `[C-]#[N+][C@@H]1[C@@H]2c3c[nH]c4cccc(c34)C(C)(C)[C@H]2C[C@@H](Cl)[C@]1(C)C=C` [HAPALINDOLE G], for which the MIC in assay [1] was 6.8 µM (≈ 2.3 µg/mL); against Bacillus anthracis, more than 128 µM; against Staphylococcus aureus it was more than 128 µM; in assay [2] it was 34 µM (≈ 11.5 µg/mL); against Candida albicans, more than 128 µM. The IC50 in the assay with Vero is more than 128 µM. Besides, the Ratio in assay [3] came to 50.

Consider `[C-]#[N+][C@@H]1[C@H]2c3c[nH]c4cccc(c34)C(C)(C)[C@@H]2CC[C@]1(C)C=C` [HAPALINDOLE H], for which the MIC in assay [1] was 58.8 µM (≈ 17.9 µg/mL); against Bacillus anthracis, more than 128 µM; in the assay on Staphylococcus aureus it was more than 128 µM; in assay [2] it was 39.6 µM (≈ 12.1 µg/mL); in the assay with Candida albicans, 5.1 µM (≈ 1.55 µg/mL). The same molecule returned an IC50 in the assay with Vero of more than 128 µM.

`CC(=O)N1CCN(c2ccc(OCC3COC(Cn4ccnc4)(c4ccc(Cl)cc4Cl)O3)cc2)CC1` (stereo not given) [KETOCONAZOLE]: the lowest concentration to inhibit growth with Candida albicans (MIC) was 0.03 µM (≈ 0.0159 µg/mL).

In turn, `COc1c(N2C[C@@H]3CCCN[C@@H]3C2)c(F)cc2c(=O)c(C(=O)O)cn(C3CC3)c12` [MOXIFLOXACIN] showed an MIC in assay [2] of 0.7 µM (≈ 0.281 µg/mL).

As to `CO[C@H]1/C=C/O[C@@]2(C)Oc3c(C)c(O)c4c(O)c(c(/C=N/N5CCN(C)CC5)c(O)c4c3C2=O)NC(=O)/C(C)=C\C=C\[C@H](C)[C@H](O)[C@@H](C)[C@@H](O)[C@@H](C)[C@H](OC(C)=O)[C@@H]1C` [RIFAMPIN], inhibition of growth in assay [1] (MIC) required 0.1 µM (≈ 0.0823 µg/mL). Moreover, the IC50 with Vero worked out at 97.9 µM.

In the assay on Staphylococcus aureus, GENTAMICIN displayed an MIC of 1.4 µM.
